# Sampled rows, rich in hits. Any-hit rate of the full collection: about 4.9%.
# WT yeast gro inh: growth inhibition of WT yeast, mitochondrial fusion screen; mitochondrial fusion phenotypic screen, WT strain; inhibition, % at 10 µM; AID 1362; 2.1% of 190,000 active; in the data active means inhibition above about 58%; tested in S. cerevisiae
# RAM inhibit: yeast RAM network inhibition; S. cerevisiae dse1pr::URA3 reporter, 5-FOA growth OD615, 2 d; analog-sensitive cbk1-as2 kinase mutant strain; inhibition, % at 50 µM; 1.8% of 190,000 active;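 active means inhibition above a set limit, 3 SD over mean compound inhibition, cut at about 8.4% in these data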;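 further: 0% = DMSO-only wells with no growth and 100% = 10 µM 1-NA-PP1 full growth; inhibition rescues growth on 5-FOA so higher OD means more RAM inhibition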
# NPY2 pot ag: human NPY-Y2 potentiation or agonism, primary screen | cells expressing NPY-Y2, potentiator/agonist read-out | 0.45% of 220,000 active | activation, % at 3.6 µM; in the data active means activation above about 27%;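 further: cells stimulated with NPY near EC25 plus isoproterenol at EC100; 0% = vehicle plus submaximal agonist and 100% = vehicle plus saturating agonist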
# NPY Y2 blocker: antagonists of human neuropeptide Y receptor Y2; P49146; NPY-Y2 expressing cells, antagonist mode; inhibition, % at 2.7 µM; 0.99% of 140,000 active;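 further: 0% = vehicle with agonist challenge and 100% = reference antagonist with challenge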
# NPY Y1 blocker: NPY-Y1 (human) receptor antagonism. P25929. HEK293-CNG Y1 cells, membrane potential fluorescence; NPY at EC95, then isoproterenol. inhibition, % at 3.6 µM. 1% of 200,000 active;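 active means inhibition above the campaign mean inhibition of all tested compounds plus 3 SD, cut at about 20% in these data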;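 further: 0% = DMSO wells given NPY plus isoproterenol and 100% = isoproterenol alone without NPY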
# Target sequence (P25929 whole entry, looked up): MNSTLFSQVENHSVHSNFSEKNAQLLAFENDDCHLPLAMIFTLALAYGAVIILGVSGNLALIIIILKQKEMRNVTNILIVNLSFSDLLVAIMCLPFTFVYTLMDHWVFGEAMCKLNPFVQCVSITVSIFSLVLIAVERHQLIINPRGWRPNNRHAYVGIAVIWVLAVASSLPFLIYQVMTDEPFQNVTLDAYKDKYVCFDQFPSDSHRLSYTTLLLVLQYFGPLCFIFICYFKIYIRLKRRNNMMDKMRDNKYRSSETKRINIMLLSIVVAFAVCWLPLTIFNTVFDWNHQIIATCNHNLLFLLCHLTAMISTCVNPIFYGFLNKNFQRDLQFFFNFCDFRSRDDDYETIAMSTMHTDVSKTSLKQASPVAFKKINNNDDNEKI
#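 System: HEK293 cells with Y1 receptor plus CNG channel / Probe or stimulus: NPY 25 nM then isoproterenol 1 µM plus Ro 20-1724 25 µM / Compound: one concentration, 3.6 µM, in 0.4% DMSO / Schedule: compound incubation 1 h at room temperature, readout 45 min post-stimulation / Measured by: membrane potential fluorescence / Read-out: % inhibition of NPY effect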
# NPY-Y1 PAM-ag: potentiates or activates human NPY-Y1 receptor; P25929; NPY-Y1 expressing cells, potentiator/agonist activation; activation, % at 3.6 µM; 0.37% of 220,000 active; AID 1304; in the data active means activation above about 33%, passing the limit was not always enough;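 further: cells stimulated with NPY at EC10 then isoproterenol at EC100; 0% = low agonist plus stimulus and 100% = saturating agonist plus stimulus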
# NPY-Y1 ant conf: confirmation of human neuropeptide Y receptor Y1 antagonists. inhibition, % at 3.6 µM. AID 1254. 21% of 1,200 active. shares compounds with NPY Y1 blocker. HEK293-CNG NPY-Y1, membrane potential fluorescence, cAMP; NPY challenge against isoproterenol-raised cAMP; in the data active means inhibition above about 20%;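 further: 0% = vehicle with agonist plus stimulus and 100% = stimulus alone without agonist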
# NPY2 antag ctr: human NPY-Y2 antagonism in NPY-Y1 counter-screen | shares compounds with NPY Y1 blocker | HEK293 NPY-Y2 CNG membrane potential fluorescence; cells given NPY, then isoproterenol | inhibition, % at 3.6 µM | 28% of 1,200 active | AID 1255;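 further: 0% = DMSO with agonist challenge and 100% = reference antagonist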
# * marks the source's active call; other numbers are inactive results; . = no result given. Unless noted, no stated cut-off is given here; in the data, active means inhibition above about 17%; inactive means the rest.
SMILES,WT yeast gro inh,RAM inhibit,NPY2 pot ag,NPY Y2 blocker,NPY Y1 blocker,NPY-Y1 PAM-ag,NPY-Y1 ant conf,NPY2 antag ctr
COc1ccc(Cl)cc1NC(=O)C(C)Sc1nncn1C (configuration not stated),4.0,1.7,-1.0,0.0,3.6,10.9,.,.
O=C1N(Cc2cccc(Cl)c2)C[C@@H]2C[C@@H](c3ccsc3)N3CCC[C@@]123,9.2,0.1,3.6,.,28.7*,3.5,3.6,5.0
Cc1noc(C)c1COc1cccc(C(=O)N2CCN(C/C=C/c3ccccc3)CC2)c1,6.6,-0.3,16.8,0.5,5.8,11.6,.,.
O=C(CSc1ccc(-c2ccc(Cl)cc2)nn1)N1CCCc2ccccc21,42.2,4.8,-9.5,9.2,-2.2,-8.2,.,.
O=C(O)CSCc1ccc(Cl)cc1,-6.7,0.0,-3.3,6.2,7.2,-60.9,.,.
O=C(c1ccc(Cl)cc1)C1CCCN(Cc2cccn2-c2ccccn2)C1 (configuration not stated),8.3,0.5,-0.8,.,58.8*,-37.6,31.8*,31.4*
Cc1ccccc1OCCCn1c(=O)sc2ccccc21,30.8,0.4,-11.7,10.7,26.8*,-53.8,5.0,7.0
O=C(CSc1nnc(Cc2ccccc2)n1Cc1ccco1)NC12CC3CC(CC(C3)C1)C2,25.1,1.9,0.5,10.0,22.6*,3.7,4.8,3.8
COc1ccc(-c2cc(C3CCN(Cc4ccc([N+](=O)[O-])cc4)CC3)[nH]n2)cc1,-5.7,-2.0,-9.7,.,6.8,8.0,.,.
CCCCC(O)(CCCC)C(=O)NN(C(=O)OC)c1ccccc1,-10.2,1.2,6.5,8.4,26.1*,-5.8,24.8*,10.8
O=C(CSc1nnc2ccccn12)c1ccc(Cl)cc1,1.7,1.5,3.1,.,1.8,-23.3,.,.
COc1ccc(C[C@H]2CN3C(=NC[C@@H]3Cc3ccccc3)N2CCNC(=O)CCC2CCCCC2)cc1,4.6,0.9,-41.6,.,33.4*,-15.2,35.0*,35.7*
c1ccc(COc2ccccc2CNC23CC4CC(CC(C4)C2)C3)cc1,34.3,-0.4,-21.9,.,158.0*,-63.7,110.5*,70.4*
COc1ccc(/C(C)=C2\SC(=S)N(CCC(=O)O)C2=O)cc1,5.2,3.5,-42.0,13.4,23.0*,-34.4,10.2,6.0
COCCN1Cc2cccc(C(=O)Nc3cc(OC)ccc3OC)c2C1=O,-19.7,0.6,-1.8,2.8,34.1*,-12.2,26.6*,62.4*
C=C(C)C1CC=C(CN2CCC(O)CC2)CC1 (configuration not stated),-14.9,-0.4,7.8,2.3,4.0,-17.9,.,.
Cn1nc(C(F)(F)F)c(/C=N/OC(=O)c2ccc(Cl)cc2)c1Cl,0.0,4.9,-4.3,1.7,7.7,16.8,.,.
CC1(c2ccccc2)CC(C)(C)N(C(=O)C2CCCO2)c2ccccc21 (configuration not stated),41.8,1.6,-4.5,16.2,26.7*,-25.0,10.6,8.3
Cc1noc(NS(=O)(=O)c2ccc(NC(=O)CS(=O)(=O)c3ccccc3)cc2)c1C,7.2,1.2,0.1,1.1,2.5,0.5,.,.
COCCCNC(=S)N/N=C/c1ccc2c(c1)OCO2,.,.,4.2,.,.,-7.1,.,.
O=C(CCc1nnc(C2(c3ccc(Cl)cc3)CCC2)o1)NC1CC1,-9.6,3.4,1.9,.,-3.8,6.1,.,.
COc1ccc(C(CC(=O)NCc2ccccc2)Sc2n[nH]c(-c3ccccc3)n2)cc1 (configuration not stated),2.0,4.0,6.8,2.7,0.0,-8.5,.,.

# Bioassay records from PubChem BioAssay.
